Measurements collected from several papers.
Each line is one published result; the experiments were not run side by side.
Target: Amine oxidase [flavin-containing] B (MAOB, Homo sapiens, UniProt P27338)
Read-out: enzyme activity
Mode: inhibitor
Sequence (P27338 1-520, as in one of the studies): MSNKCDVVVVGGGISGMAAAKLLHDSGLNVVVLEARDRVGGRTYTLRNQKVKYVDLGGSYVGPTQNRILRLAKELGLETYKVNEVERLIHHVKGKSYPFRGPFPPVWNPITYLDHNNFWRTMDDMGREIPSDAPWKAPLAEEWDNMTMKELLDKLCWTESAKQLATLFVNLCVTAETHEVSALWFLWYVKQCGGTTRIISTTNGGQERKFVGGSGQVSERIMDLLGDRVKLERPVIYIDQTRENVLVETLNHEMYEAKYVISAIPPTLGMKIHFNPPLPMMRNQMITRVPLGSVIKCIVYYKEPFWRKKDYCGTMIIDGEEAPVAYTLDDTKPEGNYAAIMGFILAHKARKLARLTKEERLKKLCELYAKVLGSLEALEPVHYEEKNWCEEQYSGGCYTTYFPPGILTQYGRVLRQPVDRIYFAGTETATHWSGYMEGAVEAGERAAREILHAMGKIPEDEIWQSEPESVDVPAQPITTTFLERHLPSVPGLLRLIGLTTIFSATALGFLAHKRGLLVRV

method	IC50	SMILES
–	20 µM	CCn1c(-c2nc3ccc(C(=O)N4CCCC(N)C4)cc3n2C)cc2ccccc21 (stereo not shown)
fluorescence	1.1 µM	COc1ccc(/C=C/C(=O)N2CCC(Cc3ccccc3)CC2)cc1OC
–	23.2 µM	O=c1cc(-c2ccc(O)cc2)oc2cc(O)c([C@@H]3O[C@H](CO)[C@@H](O)[C@H](O)[C@H]3O)c(O)c12
fluorescence	0.4 µM	c1ccc(Nc2nccc(-c3cccnc3)n2)cc1
fluorescence	0.32 µM	C#CCOc1ccc(/C=C/C(=O)N2CCC(Cc3ccccc3)CC2)cc1OC
–	68.1 µM	O=C1c2c(O)cc(O)cc2O[C@H](c2ccc(O)cc2)[C@H]1O
–	0.139 µM	O=C(Nc1ccc(Br)cc1)c1cc(Cl)ccc1O
–	31.9 µM	O=C(O)c1cc(O)c2c(c1)C(=O)c1cc(O)cc(O)c1C2=O
fluorescence	0.14 µM	O=c1[nH]c(-c2ccccc2)cnc1-c1ccccc1
–	12.1 µM	O=C1C[C@@H](c2cc(O)cc(O)c2)Oc2cc(O)ccc21
fluorescence	0.25 µM	CSc1ccc(CNc2nc3ccccc3n3cnnc23)cc1
fluorescence	3.8 µM	COc1cc(/C=C/C(=O)N2CCC(Cc3ccccc3)CC2)ccc1OCc1ccccc1
fluorescence	0.51 µM	c1ccc(Nc2nccc(-c3ccco3)n2)cc1
–	> 1 µM	COC(=O)c1ccc(C(=O)OC)c(NC(=O)c2cc(Cl)ccc2O)c1
–	0.27 µM	O=C1C[C@@H](c2ccc(O)cc2)Oc2cc(O)cc(O)c21
fluorescence	0.061 µM	Cn1c(=O)c2ccc(C(=O)Nc3ccccc3F)nc2n(C)c1=O
